Screening results from PubChem.
PLCg1 inh: inhibitors of human phospholipase C gamma1. actives 0.84% (n = 370,000). AID 720700. purified PLC-gamma1, fluorogenic substrate, fluorescence. inhibition, % at 12.2 µM; in the data active = inhibition above about 9.5%
Tb MetRS inh: Trypanosoma brucei MetRS inhibition. actives 0.4% (n = 360,000). inhibition, % at 11.9 µM. purified T. brucei MetRS, ATP depletion, Kinase-Glo luminescence. AID 624268;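 active = inhibition above a per-plate cutoff of the control wells' mean inhibition plus 3 SD, cut at about 5.5% in these data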;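 also: 0% = DMSO wells median and 100% = median of wells with control inhibitor compound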
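Material: T. brucei methionyl-tRNA synthetase, purified; reagent: substrates ATP, L-methionine and bulk Escherichia coli tRNA; dosing: 11.9 µM single point; timing: 15 min plus 2 h at 25 °C; detection: luminescence of leftover ATP; evaluation: % inhibition; control set: DMSO-only wells as low control; replicates: singlicate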
sPLA2-III inh: Blocks human group III sPLA2 activity; inhibition, % at 12.2 µM; Q9NZ20; actives 0.56% (n = 370,000); QFRET BODIPY PC-A2 liposome hydrolysis, fluorescence;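 active = inhibition above mean plus 3 SD of compounds lying within the high and low control bounds, cut at about 19% in these data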;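 also: 0% = median of test compound wells and 100% = no enzyme DMSO wells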
DAGLB inhibitor: diacylglycerol lipase beta (human) inhibition; HEK293T DAGLB membrane lysate, EnzChek fluorogenic substrate; Q8NCG7; inhibition, % at 5.17 µM; AID 504411; actives 0.059% (n = 340,000); in the data active = inhibition above about 34%;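 also: 0% = enzyme with vehicle and 100% = wells lacking enzyme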
Target sequence (Q8NCG7 whole entry, looked up): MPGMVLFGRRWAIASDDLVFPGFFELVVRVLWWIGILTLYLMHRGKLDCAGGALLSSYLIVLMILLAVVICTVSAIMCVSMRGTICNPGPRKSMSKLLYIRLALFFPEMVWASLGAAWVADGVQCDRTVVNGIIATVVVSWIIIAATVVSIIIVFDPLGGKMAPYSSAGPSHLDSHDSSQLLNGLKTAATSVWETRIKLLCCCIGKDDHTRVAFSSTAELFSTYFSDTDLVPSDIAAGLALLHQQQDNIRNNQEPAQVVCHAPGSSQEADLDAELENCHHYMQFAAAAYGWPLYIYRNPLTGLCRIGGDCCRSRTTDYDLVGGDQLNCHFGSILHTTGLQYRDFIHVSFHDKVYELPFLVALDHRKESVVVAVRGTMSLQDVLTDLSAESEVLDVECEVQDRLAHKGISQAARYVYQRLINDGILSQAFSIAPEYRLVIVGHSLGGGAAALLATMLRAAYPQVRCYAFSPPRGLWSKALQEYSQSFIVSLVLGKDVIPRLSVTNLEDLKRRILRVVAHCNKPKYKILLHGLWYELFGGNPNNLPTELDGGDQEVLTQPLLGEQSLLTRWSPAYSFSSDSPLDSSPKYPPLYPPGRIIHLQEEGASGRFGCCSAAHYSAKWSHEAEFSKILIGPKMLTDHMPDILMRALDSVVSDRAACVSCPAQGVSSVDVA
PLCb3 inh: PLC-beta3 (human) inhibition, primary screen; Q01970; Purified PLC-beta3, fluorogenic substrate, fluorescence; inhibition, % at 12.2 µM; actives 0.18% (n = 370,000); AID 720704;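 also: 0% = median of compound wells on plate and 100% = full blocker control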
PLCg1 ctr: PLC-gamma1 inhibition, counter-screen for PLC-beta3 hits; shares compounds with PLCg1 inh; purified PLC-gamma1, fluorogenic substrate, fluorescence; inhibition, % at 12.3 µM; actives 3.1% (n = 3,300); AID 743258; in the data active = inhibition above about 9.5%
PLCb3 confirm: human PLC-beta3 inhibition, confirmation. AID 743261. actives 1% (n = 3,300). inhibition, % at 12.3 µM. purified PLC-beta3, fluorogenic substrate fluorescence. shares compounds with PLCg1 inh
Starred values were filed as active, the others as inactive; nt = not tested or not shown. Most compounds without a hit are left out; they make up all but 1.9% or so of the library. Rule as the data show it, unless noted: active = inhibition above about 11%; inactive = the rest.

SMILES	PLCg1 inh	Tb MetRS inh	sPLA2-III inh	DAGLB inhibitor	PLCb3 inh	PLCg1 ctr	PLCb3 confirm
O=C(CN1C(=O)NC2(CCCC2)C1=O)N1CCN(S(=O)(=O)c2cc(Cl)ccc2Cl)CC1	10*	0	10	-2	-15	-4	-5
O=C(Nc1ccncc1)c1cccc(S(=O)(=O)N2CCCC2)c1	10*	0	2	0	-3	-2	-3
CCOc1ccc(C(=O)CSc2nnc(SCc3ccc(Cl)cc3)s2)cc1	1	nt	-3	nt	0	nt	nt
CN(C)c1nc(SCCOC(=O)COc2ccc(Cl)cc2Cl)nc(N(C)C)n1	9.9*	0	-1	-14	2	-8	-6
COc1ccc(N2C(=O)N3[C@H](c4ccc(Br)cc4)[C@@H]4C(=O)N(C(C)(C)C)C(=O)[C@@H]4[C@]3(Cc3ccccc3)C2=O)cc1	3	0	-18	-9	4	nt	nt
Cc1nccn1CCCNC(=O)c1nc(Cn2cc([N+](=O)[O-])cn2)no1	9.6*	0	8	-1	2	9	2
C=CCN1C(=O)[C@]2(OCCC=C[C@H]2C)c2cc(OC)ccc21	2	nt	12	nt	-2	nt	nt
NS(=O)(=O)c1ccc(N/N=C/c2ccc(C(=O)O)cc2)c([N+](=O)[O-])c1	6	-1	4	5	0	nt	nt
C=C1CC2C=C(NC(C)=O)CC(C1)C2 (stereo not given)	12*	0	14	1	4	-42	-1
O=C(N/N=C/c1ccc(OC(=O)c2ccccc2)cc1)c1cccc(O)c1	13*	0	-38	-3	18*	11*	15*
CCc1ccccc1NC(=O)CCC(=O)N1CCN(C(C)=O)CC1	2	0	2	0	5	nt	nt
O=C(NC1CCCC1)C(c1ccccc1)N(C(=O)c1ccco1)C1CCCC1 (stereo not given)	9.9*	-1	15	-5	-3	-7	-1
CNc1nc(C)nc(N/N=C/c2ccccc2)n1	11*	0	14	-2	7	-2	-3
Clc1ccccc1CSc1nnc(-c2ccccn2)n1Cc1ccco1	12*	-1	-27	-4	1	-5	-4
CCOC(=O)N1CCN(C(=O)COc2ccccc2Cl)CC1	9.5*	1	-3	2	10	1	3
COc1ccc(C(CCNC(C)c2ccccc2)C(C)C)cc1 (stereo not given)	0	-1	5	nt	-5	nt	nt
CCOC(=O)[C@@]12CCC3=C1N(CCC3)C(=O)[C@H](CC(=O)NCCCN1CCCC1=O)C2	1	nt	4	nt	5	nt	nt
Nc1nc(Cl)nc2c1ncn2[C@@H]1O[C@H](CO)[C@@H](O)[C@@H]1F	-1	nt	4	nt	2	nt	nt
CCOC(=O)C1=C(C(=O)OCC)C2N(Cc3ccc(C#N)cc3)c3ccccc3[C@@]23C[C@@H](C(=O)OC)N(S(=O)(=O)c2ccccc2)C3=N1 (stereo not given in full)	-4	nt	1	nt	-1	nt	nt
NC(=O)C1(N2CCCCC2)CCN(Cc2ccccc2Cl)CC1	8	0	10	-1	11*	-5	-3
CCc1ccc(S(=O)(=O)Nc2ccc(O)c3c(=O)cc(-c4ccccc4Cl)oc23)cc1	-2	0	-17	-2	-1	nt	nt
COc1cccc(CNCCO)c1OCc1ccccc1Cl	11*	0	-1	-1	3	-4	-4
CCCC[C@@H]1C(=O)N2N=C(c3ccccc3)c3ccccc3[C@H]2N2N=C(c3ccccc3)c3ccccc3[C@@H]12	-12	nt	1	nt	-26	nt	nt
O=C(NC(=S)NNC(=O)c1ccco1)c1ccc(F)cc1	0	0	16	2	-9	nt	nt
COCc1[nH]nc2c1C(c1ccc(F)cc1)NC2=O (stereo not given)	4	nt	9	nt	1	nt	nt
SMILES	PLCg1 inh	Tb MetRS inh	sPLA2-III inh	DAGLB inhibitor	PLCb3 inh	PLCg1 ctr	PLCb3 confirm
CCOC(=O)C1Cc2c([nH]c3ccccc23)C(C)N1 (stereo not given)	-4	0	2	1	-4	nt	nt
CC(C)c1ccc(S(=O)(=O)N2CCN(C(=O)CCNS(=O)(=O)c3ccccc3F)CC2)cc1	18*	0	-26	0	0	-6	-1
O=[N+]([O-])c1ccc(N2CCCCC2)cc1N1CCOCC1	1	0	-7	1	2	nt	nt
COc1ccc(CC(=O)Nc2ccc(C)cc2S(=O)(=O)N2CCOCC2)cc1OC	-2	nt	-3	nt	-1	nt	nt
Cc1ccc(-c2noc(CCC(=O)NC3CCCC3)n2)cc1	0	0	3	-3	-4	nt	nt
Cc1ccc(CNC(=O)C(C)OC(=O)c2ccco2)cc1 (stereo not given)	13*	-1	3	3	2	4	2
CCOC(=O)C(CCCOc1ccccc1C)C(=O)OCC	12*	-1	7	-12	-11	-5	-2
COC(=O)c1cc(S(=O)(=O)N2CCN(c3cccc(C(F)(F)F)c3)CC2)cn1C	0	nt	-13	nt	-1	nt	nt
O=C1NC(=S)S/C1=C\c1cc(Cl)ccc1Cl	11*	0	-16	29	3	-4	-6
COc1ccc([C@H]2CC(=O)C=C(c3ccc4ncccc4c3)C2)cc1	-2	0	3	-3	-5	nt	nt
OCC1(Cc2cccc(Cl)c2)CCCN(Cc2sc(N3CCCC3)nc2Cl)C1 (stereo not given)	13*	0	-3	-2	-2	0	-28
COc1cccc(CC(=O)O[C@@H]2CCC[C@@]3(C(=O)N(Cc4ccccc4)c4ccccc43)[C@H]2NC(=O)CCc2ccccc2)c1	3	nt	-5	nt	0	nt	nt
CCOC(=O)C(/C=C(\C#N)C(=O)OCC)=C(/N)N1CCN(c2c(C)cccc2C)CC1	2	0	3	5	3	nt	nt
CCCNC(=O)C1(C)CCCN(C(=O)CN2C(=O)c3ccccc3C2=O)C1 (stereo not given)	10*	0	10	nt	-6	-3	1
COc1ccc(C(c2c(C)[nH]n(-c3ccccc3)c2=O)c2c(C)[nH]n(-c3ccccc3)c2=O)cc1OC	25*	-1	4	14	8	1	0
C[C@@H]1CN([C@@H](C)CO)C(=O)CCCn2cc(nn2)CO[C@H]1CN(C)C(=O)Nc1ccc(C(F)(F)F)cc1	-2	nt	7	nt	2	nt	nt
COC(=O)[C@]12C[C@H](CC(=O)NCCCCc3ccccc3)C(=O)N(Cc3ccccc3)C1=C[C@H](C(C)C)O[C@@H]2C1CC1	10*	nt	-2	nt	5	-3	-1
O=C(NCc1ccccc1)[C@H]1CCCN1C(=O)[C@H]1CCCN1C(=O)c1ccc(F)cc1F	2	nt	4	nt	6	nt	nt
COc1ccc(C(CCN(Cc2ccc(OC)c(OC)c2)C(C)=O)C(C)C)cc1 (stereo not given)	11*	0	3	-2	-6	1	1
Nc1cc(=O)[nH]c(SCC(=O)NC2CCCCCCC2)n1	9.6*	-1	12	3	-3	-10	-1
O=C(O)/C=C/C(=O)NCc1ccccc1	10*	-1	5	-1	6	-6	-3
COCCNC(=O)CS(=O)Cc1nc(-c2ccc(OC)cc2)oc1C (stereo not given)	-3	0	-2	1	-1	nt	nt
COc1ccc(OC)c(S(=O)(=O)NC(=O)C2(C)CCN2C(=O)Cc2ccccc2Cl)c1 (stereo not given)	-2	0	6	nt	3	nt	nt
Nn1cnnc1N/N=C/c1cccc(Cl)c1Cl	7	0	-2	-2	-2	nt	nt
